# Measured values: BindingDB's records for doi:10.1021/jm030056e (Glaxosmithkline, 2003)
# Key:
# [1] = target: cGMP-specific 3',5'-cyclic phosphodiesterase (Bos taurus, UniProt Q28156); experiment: Inhibitory activity against bovine PDE5 (phosphodiesterase-5).
# [2] = target: cGMP-dependent 3',5'-cyclic phosphodiesterase (Homo sapiens, UniProt O00408); experiment: Inhibition of human recombinant PDE2 (phosphodiesterase 2)
# Summary of the method: (§1)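 Incubated 30 min at 30 °C under initial-velocity conditions (≤10-15% hydrolysis). Product separated on QAE Sephadex and counted by scintillation; final DMSO 2%.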
# [3] = target: Phosphodiesterase (Bos taurus, UniProt E1BN64); experiment: Inhibition of bovine aorta PDE3 (phosphodiesterase 3); summary of the method: as §1
# Sequence of Phosphodiesterase (E1BN64 whole entry): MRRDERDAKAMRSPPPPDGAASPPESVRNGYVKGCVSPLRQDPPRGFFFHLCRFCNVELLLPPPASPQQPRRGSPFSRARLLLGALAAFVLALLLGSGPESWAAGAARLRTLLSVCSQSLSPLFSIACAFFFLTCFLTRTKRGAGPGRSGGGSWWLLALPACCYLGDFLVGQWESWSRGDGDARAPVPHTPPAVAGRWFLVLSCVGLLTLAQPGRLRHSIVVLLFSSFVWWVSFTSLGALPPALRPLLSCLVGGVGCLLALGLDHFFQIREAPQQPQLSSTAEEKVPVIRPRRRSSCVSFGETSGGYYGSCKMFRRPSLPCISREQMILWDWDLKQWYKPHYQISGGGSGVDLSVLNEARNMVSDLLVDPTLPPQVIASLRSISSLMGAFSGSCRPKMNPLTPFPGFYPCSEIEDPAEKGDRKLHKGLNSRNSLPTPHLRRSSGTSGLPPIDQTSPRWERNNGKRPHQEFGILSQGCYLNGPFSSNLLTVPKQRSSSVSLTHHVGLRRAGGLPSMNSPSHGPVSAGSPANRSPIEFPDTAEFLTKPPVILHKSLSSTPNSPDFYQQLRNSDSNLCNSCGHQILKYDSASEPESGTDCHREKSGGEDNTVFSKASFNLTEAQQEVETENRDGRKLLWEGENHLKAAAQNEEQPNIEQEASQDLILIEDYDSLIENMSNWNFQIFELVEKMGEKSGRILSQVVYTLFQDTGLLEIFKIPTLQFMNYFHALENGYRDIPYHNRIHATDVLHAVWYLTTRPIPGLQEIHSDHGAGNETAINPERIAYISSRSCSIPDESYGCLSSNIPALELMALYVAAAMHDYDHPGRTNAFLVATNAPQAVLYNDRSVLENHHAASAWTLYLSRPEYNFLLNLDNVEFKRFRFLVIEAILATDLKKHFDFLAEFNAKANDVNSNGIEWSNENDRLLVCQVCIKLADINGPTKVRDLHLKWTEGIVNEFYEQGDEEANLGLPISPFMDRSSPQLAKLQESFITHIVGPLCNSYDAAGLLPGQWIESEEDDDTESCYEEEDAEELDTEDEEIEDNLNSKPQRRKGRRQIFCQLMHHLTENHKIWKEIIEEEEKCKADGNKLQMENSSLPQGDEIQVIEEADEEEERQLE
# Sequence of cGMP-dependent 3',5'-cyclic phosphodiesterase (O00408 whole entry): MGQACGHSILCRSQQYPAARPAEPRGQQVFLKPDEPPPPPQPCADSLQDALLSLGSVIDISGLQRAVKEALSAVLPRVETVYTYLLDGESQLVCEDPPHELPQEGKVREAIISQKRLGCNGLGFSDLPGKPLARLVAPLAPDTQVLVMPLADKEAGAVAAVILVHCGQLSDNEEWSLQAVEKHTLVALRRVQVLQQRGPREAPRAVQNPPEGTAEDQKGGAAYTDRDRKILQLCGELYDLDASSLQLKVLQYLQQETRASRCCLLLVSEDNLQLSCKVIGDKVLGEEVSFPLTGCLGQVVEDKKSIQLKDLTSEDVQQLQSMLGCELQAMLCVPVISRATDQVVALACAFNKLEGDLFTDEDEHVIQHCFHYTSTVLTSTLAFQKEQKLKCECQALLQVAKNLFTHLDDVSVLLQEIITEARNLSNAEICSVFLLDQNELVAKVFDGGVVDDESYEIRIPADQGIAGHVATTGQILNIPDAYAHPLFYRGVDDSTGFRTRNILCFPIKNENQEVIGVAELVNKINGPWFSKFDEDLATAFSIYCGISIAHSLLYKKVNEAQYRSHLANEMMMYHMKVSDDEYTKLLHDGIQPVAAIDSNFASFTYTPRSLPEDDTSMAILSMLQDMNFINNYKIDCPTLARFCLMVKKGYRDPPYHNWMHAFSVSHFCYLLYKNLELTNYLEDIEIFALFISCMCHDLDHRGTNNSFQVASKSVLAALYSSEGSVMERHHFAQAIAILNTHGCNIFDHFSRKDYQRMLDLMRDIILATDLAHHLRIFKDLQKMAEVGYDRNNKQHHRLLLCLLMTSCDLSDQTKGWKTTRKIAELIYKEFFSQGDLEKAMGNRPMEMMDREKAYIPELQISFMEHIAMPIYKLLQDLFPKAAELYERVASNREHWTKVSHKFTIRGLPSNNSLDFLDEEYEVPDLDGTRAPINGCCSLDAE
SMILES,IC50 [1] [nM],IC50 [2] [nM],IC50 [3] [nM]
"CCCCn1c(O)c2n(c1=O)[C@H](c1ccsc1)c1[nH]c3ccccc3c1C2 [Cis-2-Butyl-10-thiophen-3-yl-3a,4,9,10-tetrahydro-2,9,10a-triaza-cyclopenta[b]fluorene-1,3-dione]",30,–,–
"CCCCn1c(O)c2n(c1=O)[C@H](c1ccncc1)c1[nH]c3ccccc3c1C2 [Cis-2-Butyl-10-pyridin-4-yl-3a,4,9,10-tetrahydro-2,9,10a-triaza-cyclopenta[b]fluorene-1,3-dione]",300,–,–
"COc1ccc([C@@H]2c3[nH]c4ccccc4c3Cc3c(O)n(C4CCCCC4)c(=O)n32)cc1 [(3aR,10R)-2-Cyclohexyl-10-(4-methoxy-phenyl)-3a,4,9,10-tetrahydro-2,9,10a-triaza-cyclopenta[b]fluorene-1,3-dione]",7,> 10000,–
"COc1ccc([C@H]2c3[nH]c4ccccc4c3Cc3c(O)n(CCN(C)C)c(=O)n32)cc1 [(3aR,10S)-2-(2-Dimethylamino-ethyl)-10-(4-methoxy-phenyl)-3a,4,9,10-tetrahydro-2,9,10a-triaza-cyclopenta[b]fluorene-1,3-dione]",30,–,–
"CCCCn1c(O)c2n(c1=O)[C@H](c1ccoc1)c1[nH]c3ccccc3c1C2 [(3aR,10R)-2-Butyl-10-furan-3-yl-3a,4,9,10-tetrahydro-2,9,10a-triaza-cyclopenta[b]fluorene-1,3-dione]",100,–,–
COc1ccc([C@H]2c3[nH]c4ccccc4c3Cc3c(O)n(CCN4CCCC4)c(=O)n32)cc1,100,–,–
"COc1ccc([C@H]2c3[nH]c4ccccc4c3Cc3c(O)n(Cc4cccnc4)c(=O)n32)cc1 [(3aR,10S)-10-(4-Methoxy-phenyl)-2-pyridin-3-ylmethyl-3a,4,9,10-tetrahydro-2,9,10a-triaza-cyclopenta[b]fluorene-1,3-dione]",20,–,–
"CCCCn1c(O)c2n(c1=O)[C@H](c1ccc(OC)cc1)c1[nH]c3ccccc3c1C2 [(3aR,10R)-2-Butyl-10-(4-methoxy-phenyl)-3a,4,9,10-tetrahydro-2,9,10a-triaza-cyclopenta[b]fluorene-1,3-dione]",–,> 10000,> 10000
"CCCCn1c(O)c2n(c1=O)[C@@H](c1ccc(OC)cc1)c1[nH]c3ccccc3c1C2 [(3aR,10S)-2-Butyl-10-(4-methoxy-phenyl)-3a,4,9,10-tetrahydro-2,9,10a-triaza-cyclopenta[b]fluorene-1,3-dione]",–,> 10000,> 10000
"COc1ccc([C@H]2c3[nH]c4ccccc4c3Cc3c(O)[nH]c(=O)n32)cc1 [(3aR,10S)-10-(4-Methoxy-phenyl)-3a,4,9,10-tetrahydro-2,9,10a-triaza-cyclopenta[b]fluorene-1,3-dione]",20,–,–
"COc1ccc([C@@H]2c3[nH]c4ccccc4c3Cc3c(O)n(Cc4ccccc4)c(=O)n32)cc1 [(3aR,10R)-2-Benzyl-10-(4-methoxy-phenyl)-3a,4,9,10-tetrahydro-2,9,10a-triaza-cyclopenta[b]fluorene-1,3-dione]",–,> 10000,> 10000
